# Screening data (PubChem)
# TRPC6 inhibitor: mouse TRPC6 channel inhibitors, primary screen, cell-based, HEK293, membrane potential dye | B-score at 10 µM | AID 2553, 2010 | hit rate 1.1% among 310,000 | ACh-evoked depolarization; active compounds read low | Short transient receptor potential channel 6 (Mus musculus), Q61143;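 active = B-score under library mean minus 3 SD, initial fluorescence not abnormally high, positive integrated signal ratio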;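 note: B-score derived from integrated fluorescence ratio over the kinetic read; more negative B-score means stronger inhibition of depolarization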
# TRPC4 inh: inhibitors of mouse TRPC4 channel, primary screen, Fluo4 calcium, HEK293 TRPC4beta/mu-opioid cells; Short transient receptor potential channel 4 (Mus musculus), Q9QUQ5; DAMGO-evoked Fluo4 calcium flux; active compounds read low; B-score at 10 µM; hit rate 0.39% among 300,000; AID 2247, 2010;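 active = B-score over 3 SD under the library average, no early fluorescence shift, positive overall ratio signal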
#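 Material: HEK293 cells with stable TRPC4beta plus mu-opioid receptor expression / Probe or stimulus: DAMGO in two steps, submaximal then maximal / Compound: single concentration per test compound / Technique: kinetic Fluo4 fluorescence imaging of calcium influx / Read-out: per-well B score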
# TRPC4 potent: positive allosteric modulators of TRPC4, primary screen, cell-based, mouse TRPC4beta, HEK293 mu-opioid, Fluo-4 calcium; Short transient receptor potential channel 4 (Mus musculus), Q9QUQ5; DAMGO EC20, Fluo-4 Ca2+ flux; active compounds read high; B-score at 10 µM; hit rate 0.42% among 310,000;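 active = B-score of calcium response area above 5 SD of library B-scores, with initial fluorescence ratio within 5 SD of library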;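 note: B-score of integrated fluorescence ratio over time as area under calcium response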
# Kir21 block: inhibitors of mouse Kir2.1 inward-rectifier potassium channel; hit rate 0.85% among 310,000; AID 1672, 2009; HEK293-Kir2.1, FluxOR thallium flux fluorescence; active compounds read low; B-score at 10 µM;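 active = fluorescence ratio B-score at or below minus 3 SD of library scores, with starting-brightness B-score within 2 SD, cut at about -4.2 in these data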;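 note: channel flux triggered by added potassium and thallium sulfate stimulus; B-score of peak minus minimum fluorescence over baseline after thallium stimulus; more negative B-score means stronger Kir2.1 block with less thallium influx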
# Target sequence (P35561 whole entry, looked up): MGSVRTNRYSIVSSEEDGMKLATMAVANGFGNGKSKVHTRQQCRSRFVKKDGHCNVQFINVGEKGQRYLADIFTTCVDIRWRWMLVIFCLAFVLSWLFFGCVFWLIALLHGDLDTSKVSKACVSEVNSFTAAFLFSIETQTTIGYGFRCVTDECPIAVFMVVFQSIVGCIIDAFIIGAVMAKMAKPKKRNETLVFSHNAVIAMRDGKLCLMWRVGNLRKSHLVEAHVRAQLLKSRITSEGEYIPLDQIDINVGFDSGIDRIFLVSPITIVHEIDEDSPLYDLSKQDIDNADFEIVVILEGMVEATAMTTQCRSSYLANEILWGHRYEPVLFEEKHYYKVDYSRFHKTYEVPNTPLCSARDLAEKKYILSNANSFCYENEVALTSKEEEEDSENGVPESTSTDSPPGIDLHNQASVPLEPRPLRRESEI
# TRPC4 act: activators of mouse TRPC4 channel, primary screen, Fluo4 calcium, HEK293 TRPC4beta/mu-opioid cells. Fluo4 calcium fluorescence; active compounds read high. B-score at 10 µM. hit rate 0.49% among 310,000;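 active = B-score above 5 SD of library B-scores, and initial fluorescence ratio not above library mean plus 5 SD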;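 note: positive B-score marks a calcium rise read as TRPC4 activation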
#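 system = HEK293 cells stably co-expressing mouse TRPC4beta and mu-opioid receptor | schedule = Fluo4 dye loading 45 min at room temperature, 110 s recording | measure = B-scored integrated calcium fluorescence ratio | signal = Fluo4 calcium-sensitive dye fluorescence, kinetic, 1 Hz baseline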
# TRPC6 activator: mouse TRPC6 channel activators, primary screen, cell-based, HEK293, membrane potential dye. Short transient receptor potential channel 6 (Mus musculus), Q61143. HEK293-TRPC6 membrane potential dye fluorescence; active compounds read high. B-score at 10 µM. hit rate 0.13% among 310,000;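 active = B-score of the integrated fluorescence ratio above library mean plus 3 SD, and starting fluorescence ratio within library mean plus 5 SD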;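 note: higher score means more depolarization so channel activation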
# The depositor's hits bear a star; i = inactive. Only some compounds are listed: those with a hit (about 2.9% of all), similar ones and a draw of the others.
SMILES,TRPC6 inhibitor,TRPC4 inh,TRPC4 potent,Kir21 block,TRPC4 act,TRPC6 activator
COc1ccc(CNCCC(c2ccc(F)cc2)c2ccc(OC(C)C)cc2)cc1OC (stereo unspecified),i,i,i,-9*,46*,i
Cc1ccc(NC(=O)N2CCc3ccccc3C2)c(C)c1,i,i,i,-0.17,i,i
CCc1ccc2c(c1)[C@]1(C(=O)N2)[C@@H]2C(=O)N(Cc3ccccc3)C(=O)[C@@H]2[C@@H]2CCCN21,i,i,i,0.07,i,i
CCOC(=O)c1ccc(NC(=O)N2CCN(C(=O)C3CCCO3)CC2)cc1 (stereo unspecified),i,i,i,0.17,i,i
CCCCn1c(SCC(=O)OCC)nc2c(sc(=S)n2-c2ccccc2OC)c1=O,i,-6*,i,-0.73,i,i
COc1ccc(CNC(=O)CSCc2cnn(-c3ccccc3)c2-n2cccc2)cc1,i,i,i,-4.9*,i,i
Cc1ccc(-c2cc(C(=O)Nc3c(C)n(C)n(-c4ccccc4)c3=O)[nH]n2)c(O)c1C,i,i,i,-0.62,i,i
COc1ccc(C2c3c(ncn(CCCO)c3=N)Oc3ccc4ccccc4c32)cc1OC (stereo unspecified),i,i,i,-2.2,i,i
OCC1(CCc2ccccc2)CCN(Cc2ccccc2Cl)CC1,i,i,i,-1.8,69*,i
COCCCNC(=O)Cn1c(=O)n(CCCCCC(=O)NCc2ccc3c(c2)OCO3)c(=O)c2sccc21,i,i,i,-0.16,i,i
C/C=C/c1ccc(OCC(O)CNCCc2ccc(OC)cc2)c(OC)c1 (stereo unspecified),i,i,i,-6*,i,i
COc1ccccc1CN1CC(C(=O)NC2CCOCC2)CCC1=O (stereo unspecified),i,i,i,1.8,i,i
Cc1ccc(-n2ncc3c2CCCC3NC(=O)CCc2cnccn2)cc1C (stereo unspecified),i,i,i,0.26,i,i
CCOc1ccc(S(=O)(=O)N2CCCCC2)c(C)c1C,i,i,14*,-0.08,i,i
CC(Cc1ccccc1)NC(=S)CN1CCCC1=S (stereo unspecified),i,i,i,-4.6*,i,i
Cc1cccc(N2CCN(C(=O)C3(S(=O)(=O)c4ccc(Cl)cc4)CC3)CC2)c1C,i,i,19*,0.35,i,i
Cc1ccccc1CSCCNC(=O)COc1ccc(Cl)cc1,i,i,i,-3.1,i,i
Cc1cc(Br)c(NC(=O)CN(C)CCOc2ccccc2)c(Br)c1,i,-6*,i,-4.7,i,i
COc1ccc(C(=O)NNC(=S)NC(=O)c2ccc(Cl)cc2)cc1,i,i,i,1.4,163*,i
CN1CCC(Oc2ccccc2Sc2ccc(C(F)(F)F)cc2)CC1,i,i,i,-11*,i,i
CCS(=O)(=O)N1CCC(C(=O)Nc2cc(C)ccc2O)CC1,i,i,i,1.4,i,i
COc1ccc(C(CCNC(C)c2ccccc2)c2ccc(F)cc2)cc1 (stereo unspecified),i,i,i,-7.5*,i,i
CCCN(CCC)CCNC(=O)C1CC(=O)N(c2ccc(OC)cc2)C1c1ccc(OC)cc1 (stereo unspecified),i,i,i,-0.14,43*,i
CCOC(=O)c1sc2c(c1C)c(=O)n(CCO)c(=O)n2Cc1ccccc1,i,i,i,0.69,i,i
Cc1ccnc(NC(=O)C(C)N2C(=O)c3ccccc3S2(=O)=O)c1 (stereo unspecified),i,i,i,0.23,i,i
SMILES,TRPC6 inhibitor,TRPC4 inh,TRPC4 potent,Kir21 block,TRPC4 act,TRPC6 activator
CCOC(=O)C1(CCOc2ccccc2)CCN(Cc2cccn2-c2ncccn2)CC1,i,-9*,i,-1.4,i,i
CC(=O)c1cccc(S(=O)(=O)NCC2CCCCC2)c1,i,i,i,-4.2,i,i
Cc1ccc(OC(C)C(=O)N2CCCc3ccccc32)cc1 (stereo unspecified),i,i,i,-5.5*,i,i
COc1ccccc1C1c2ccc3ccccc3c2Oc2ncn(CCCO)c(=N)c21 (stereo unspecified),i,i,i,-2.5,i,i
O=C1c2ccccc2C(=O)c2c1cccc2N1CCCC1,i,i,i,1.5,i,i
CCN1CCN(C(=O)CN(CC)S(=O)(=O)c2ccc(F)cc2)CC1,i,i,i,-1.4,i,i
CC(C)CN(C(=O)C(c1ccccc1)c1ccccc1)c1c(N)n(CC(C)C)c(=O)[nH]c1=O,i,i,i,-0.84,i,i
Cc1nnc(SCC(=O)NC(C)(C)C)n1C1CCCCC1,i,i,i,1.8,i,i
CCN1CCCC1CNS(=O)(=O)c1c(C)cc(C)cc1C (stereo unspecified),i,i,i,-0.01,86*,i
COc1ccc(OCC(O)CNC(=O)c2ccc(C)cc2)cc1 (stereo unspecified),i,i,i,1.3,i,i
COc1ccc(CC2(CO)CCN(C/C=C/c3ccccc3OC)CC2)cc1,i,-6*,i,-0.02,i,i
COc1cccc(NC(=O)c2nc(S(C)(=O)=O)ncc2Cl)c1,i,i,i,-6.3*,i,i
NC(=S)Nc1cc2ccccc2c2ccccc12,i,i,14*,-2.5,i,i
Cc1c(C(=O)N2CCC(Cc3ccccc3)CC2)cccc1[N+](=O)[O-],i,i,i,-0.46,i,i
O=C(COc1ccccc1)NCC(=O)N/N=C/c1ccc(O)cc1O,i,i,i,0.02,i,i
O=C(Nc1ccon1)c1csc2ccccc12,i,-7*,i,0.97,i,i
CC1CCCN(CC(=O)N2c3ccccc3Sc3ccccc32)C1 (stereo unspecified),i,i,i,-0.62,i,i
Cc1nn2c(NCCCn3ccnc3)cc(C(C)C)nc2c1-c1ccccc1,i,i,i,-5*,i,i
